Experimental data published in ChEMBL document CHEMBL2385045, “Discovery of novel 4-(2-fluorophenoxy)quinoline derivatives bearing 4-oxo-1,4-dihydrocinnoline-3-carboxamide moiety as c-Met kinase inhibitors” (Bioorg Med Chem, 2013).

What was measured:
A549 = test: Cytotoxicity against c-Met-dependent human A549 cells assessed as growth inhibition after 72 hrs by MTT assay; conditions: A549, 72 h
MKN-45 = test: Cytotoxicity against c-Met-dependent human MKN45 cells assessed as growth inhibition after 72 hrs by MTT assay; conditions: MKN-45, 72 h
[1] = target: Mast/stem cell growth factor receptor Kit (Homo sapiens, UniProt P10721); test: Inhibition of c-Kit (unknown origin) using poly (Glu, Tyr) 4:1 as substrate after 30 mins by HTRF assay
In short: (§1)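 HTRF kinase assay on plates precoated with 20 µg/mL poly(Glu,Tyr) 4:1. ATP (10 mM solution) in 50 mM HEPES pH 7.0 buffer with DTT, MgCl₂, MnCl₂ and 0.1% NaN₃. Compound in 1% DMSO; reaction started with purified kinase and run 30 min at 25 °C. Stopped with Streptavidin-XL665 plus TK antibody cryptate and read at 320/615. Inhibition relative to enzyme and no-enzyme controls; IC50 from the inhibition curves.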

[2] = target: Platelet-derived growth factor receptor alpha (Homo sapiens, UniProt P16234); test: Inhibition of PDGFRalpha (unknown origin) using poly (Glu, Tyr) 4:1 as substrate after 30 mins by HTRF assay; in short: as §1
[3] = target: T1, Receptor-type tyrosine-protein kinase FLT3 (Homo sapiens, UniProt P36888); test: Inhibition of Flt-3 (unknown origin) using poly (Glu, Tyr) 4:1 as substrate after 30 mins by HTRF assay; in short: as §1
T1 sequence (P36888 whole entry): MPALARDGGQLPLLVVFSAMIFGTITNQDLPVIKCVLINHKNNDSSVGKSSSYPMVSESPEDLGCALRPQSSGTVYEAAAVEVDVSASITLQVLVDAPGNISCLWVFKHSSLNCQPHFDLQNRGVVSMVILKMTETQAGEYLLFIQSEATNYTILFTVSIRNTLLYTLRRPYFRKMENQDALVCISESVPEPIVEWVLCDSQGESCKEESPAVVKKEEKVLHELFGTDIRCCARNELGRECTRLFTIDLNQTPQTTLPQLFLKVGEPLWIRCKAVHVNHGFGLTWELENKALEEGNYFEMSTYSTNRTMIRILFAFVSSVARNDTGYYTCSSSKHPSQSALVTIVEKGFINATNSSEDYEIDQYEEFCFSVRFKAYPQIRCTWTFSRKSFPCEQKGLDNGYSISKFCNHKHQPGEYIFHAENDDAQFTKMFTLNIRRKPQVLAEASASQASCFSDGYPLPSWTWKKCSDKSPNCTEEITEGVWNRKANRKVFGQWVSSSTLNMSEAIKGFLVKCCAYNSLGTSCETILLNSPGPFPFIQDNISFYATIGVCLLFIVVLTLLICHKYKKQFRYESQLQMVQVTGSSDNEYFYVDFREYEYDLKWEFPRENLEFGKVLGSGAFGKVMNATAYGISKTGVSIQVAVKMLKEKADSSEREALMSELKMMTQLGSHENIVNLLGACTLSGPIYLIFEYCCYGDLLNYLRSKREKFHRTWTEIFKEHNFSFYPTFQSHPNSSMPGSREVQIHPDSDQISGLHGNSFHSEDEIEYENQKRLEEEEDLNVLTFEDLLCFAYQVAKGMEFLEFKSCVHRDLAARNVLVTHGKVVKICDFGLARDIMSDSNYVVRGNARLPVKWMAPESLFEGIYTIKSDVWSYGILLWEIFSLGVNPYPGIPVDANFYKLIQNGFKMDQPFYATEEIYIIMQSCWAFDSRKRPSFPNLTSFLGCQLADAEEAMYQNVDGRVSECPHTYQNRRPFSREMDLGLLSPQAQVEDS

[4] = target: Vascular endothelial growth factor receptor 2 (Homo sapiens, UniProt P35968); test: Inhibition of VEGFR-2 (unknown origin) using poly (Glu, Tyr) 4:1 as substrate after 30 mins by HTRF assay; in short: as §1
[5] = Cytotoxicity against c-Met-independent human H460 cells assessed as growth inhibition after 72 hrs by MTT assay; conditions: NCI-H460, 72 h
[6] = target: Hepatocyte growth factor receptor (Homo sapiens, UniProt P08581); test: Inhibition of c-Met (unknown origin) using poly (Glu, Tyr) 4:1 as substrate after 30 mins by HTRF assay
[7] = Cytotoxicity against c-Met-dependent human U87MG cells assessed as growth inhibition after 72 hrs by MTT assay; format: functional, cell-based, U-87MG ATCC; conditions: U-87 MG
In short: (§2)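 Cells grown in MEM with 10% FBS. About 4×10³ cells/well were seeded and incubated 24 h at 37 °C, 5% CO₂, then exposed to compound for 72 h. MTT was added (terminal 5 µg/mL) for 4 h at 37 °C, and formazan was dissolved in DMSO. IC50 is the mean of three determinations.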

[8] = target: Epidermal growth factor receptor (Homo sapiens, UniProt P00533); test: Inhibition of EGFR (unknown origin) using poly (Glu, Tyr) 4:1 as substrate after 30 mins by HTRF assay; in short: as §1
HT-29 = test: Cytotoxicity against c-Met-dependent human HT-29 cells assessed as growth inhibition after 72 hrs by MTT assay; conditions: HT-29, 72 h
SMMC-7721 = test: Cytotoxicity against c-Met-dependent human SMMC7721 cells assessed as growth inhibition after 72 hrs by MTT assay; format: functional, cell-based; conditions: SMMC-7721, 72 h; in short: as §2

Work on COc1cc2c(Oc3ccc(NC(=O)c4nn(-c5ccccc5C(F)(F)F)c5ccccc5c4=O)cc3F)ccnc2cc1OCCCN1CCCC1 yielded an IC50 (A549) of 35 nM, an IC50 (MKN-45) of 22 nM and an IC50 [1] of 3.9 nM. The IC50 [2] was 27.3 nM, the IC50 [3] was 8.5 nM and the IC50 [4] was 15.4 nM. It also gave an IC50 [5] of 55 nM, an IC50 [6] of 0.59 nM and an IC50 [7] of 350 nM. It also gave an IC50 [8] of over 10000 nM, an IC50 (HT-29) of 110 nM and an IC50 (SMMC-7721) of 250 nM.
